ChEMBL document CHEMBL2176910, “Identification of small molecule inhibitors of amyloid β-induced neuronal apoptosis acting through the imidazoline I(2) receptor” (J Med Chem, 2012)
The source made the active and inactive calls. No cut-off for these calls is given here.

Experiments:
Mus musculus = organism: Mus musculus; assay: Inhibition of imidazole receptor 2 in mouse hippocampal neurons assessed as reduction in tPA-induced Erk1/2 activation at 30 uM pre-incubated for 4 hrs before tPA stimulation by ELISA; conditions: Hippocampus
Outline: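 Primary mouse hippocampal neurons were stimulated with tPA (20 μg/mL, 1 h) with or without compound at 30 μM. Phospho-Erk1/2 was measured by ELISA with a phospho-specific antibody and normalized to total Erk1/2. Untreated cultures set the lower limit and tPA alone the upper limit.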

Hippocampal neuron [1] = assay: (§1) Neuroprotective activity in mouse hippocampal neurons assessed as Abeta-induced neuronal apoptosis at 30 uM pre-incubated for 4 hrs before Abeta challenge for 72 hrs by TUNEL assay (reference value: 100%); type: functional; conditions: Hippocampus
Outline: (§2)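 Aggregated Aβ (20 μM, 72 h) was applied to primary mouse hippocampal neurons with or without compound at 30 μM. Apoptosis was scored by TUNEL as the percentage of positive nuclei among total nuclei, referred to Aβ alone (100%). Medium-only cells were the negative control and DNase the positive control. n = 4, mean ± SEM, two-tailed Student's test.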

[2] = Inhibition of radioligand binding to N-methyl D-aspartate receptor phencyclidine binding site at 10 uM
Outline: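 Radioligand binding panel. Values are average percentages of inhibition of specific binding, measured against potent standard ligands for each target.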

Hippocampal neuron [3] = assay: Neuroprotective activity against Abeta-induced neuronal apoptosis in mouse hippocampal neurons assessed as reduction in DNA fragmentation at 30 uM pre-incubated for 4 hrs before Abeta challenge for 72 hrs by immunofluorescence microscopy; type: functional, tissue-based; conditions: Hippocampus
Outline: (§3)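 Primary mouse hippocampal neurons were exposed to Aβ (20 μM, 72 h) alone or with compound. Double immunofluorescence microscopy was then run for DNA fragmentation (TUNEL, green) and total neuronal nuclei (NeuN, red), with merged images. DNase-treated cells served as positive control.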

[4] = as §1; type: functional, Hippocampus, Hippocampal neuron; outline: as §2
Hippocampal neuron [5] = assay: Neuroprotective activity against Abeta-induced neuronal apoptosis in mouse hippocampal neurons assessed as reduction in total neuronal nuclei level at 30 uM pre-incubated for 4 hrs before Abeta challenge for 72 hrs by immunofluorescence microscopy; type: functional, tissue-based; conditions: Hippocampus; outline: as §3
Rattus norvegicus [6] = organism: Rattus norvegicus; assay: Displacement of [3H]idazoxan from rat cerebral cortex imidazole receptor 2 at 10 uM in presence of 1 uM yohimbine; type: tissue-based
Rattus norvegicus [7] = organism: Rattus norvegicus; assay: Displacement of [3H]2-BFI from rat imidazole receptor 2 in rat whole brain at 10 uM in presence of 1 uM yohimbine

| Compound | inhibition of tPA-induced Erk1/2 activation (active/inactive call) (Mus musculus) | Activity (Hippocampal neuron [1]) | inhibition [2] [%] | other results |
| --- | --- | --- | --- | --- |
| c1ccc(C2NCCc3sccc32)cc1 (configuration not stated) | Active | Active | – | – |
| c1csc(C2NCCc3ccccc32)c1 (configuration not stated) | Active | Active | – | – |
| CN1Cc2ccccc2C2CCc3ccccc3C21 (configuration not stated) | Active | inactive | – | – |
| C[C@]12N[C@H](Cc3ccccc31)c1ccccc12 | – | – | 98 | inhibition (Mus musculus): Active |
| CC12CC3CC(C)(C1)CC(N)(C3)C2 [MEMANTINE] | Active | – | 92 | Activity (Hippocampal neuron [3]): Active; Activity [4]: 42.3%; Activity (Hippocampal neuron [5]): Active |
| CN1CCn2cccc2C1c1ccccc1 (configuration not stated) | Active | Active | – | – |
| c1ccc(C2NCCc3ccccc32)cc1 (configuration not stated) | Active | inactive | 69 | – |
| CN1CCCC2(CCCNC2)C1 (configuration not stated) | Active | inactive | – | – |
| c1ccc(-c2ncc3cc(-n4ccnc4)ccc3n2)cc1 | – | – | – | inhibition (Rattus norvegicus [6]): 66%; inhibition (Rattus norvegicus [7]): 92% |
